Data published in ChEMBL document CHEMBL1649302, “New small-molecule inhibitor class targeting human immunodeficiency virus type 1 virion maturation” (Antimicrob Agents Chemother, 2009).
Active and inactive are the calls of the source. No cut-off for these calls is given here.

Columns and labels:
[1] = Therapeutic index, ratio of CC50 for human PBMC to EC50 for HIV1 92RW009 infected in human PBMC; conditions: read-out: TI
Procedure, shortened: (§1)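 Frozen PHA-stimulated (1.5 μg/ml, 3 days) buffy-coat PBMCs pooled from three or four seronegative donors. Infected with a TCID50-based virus input per 10⁶ cells for 1 h at 37°C, then pelleted and resuspended in 10 ng/ml IL-2. Plated at 4 × 10⁵ cells/ml on compound dilutions for 7 days at 37°C. Supernatant RT measured by Quan-T-RT. TI is mean CC50 divided by mean EC50.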

[2] = tested on: Human immunodeficiency virus 1; assay: Antiviral activity HIV1 91US005 infected in human PBMC after 7 days by scintillation counting; type: functional, organism-based; conditions: Human immunodeficiency virus 1, 91US005, 168 h
Procedure, shortened: (§2)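 Fresh PBMCs from HIV/HBV-seronegative donors were PHA-stimulated (4 μg/ml, 48–72 h) and kept with IL-2 (20 U/ml), with at least two donors pooled. Cells were seeded at 5 × 10⁴/well and infected (final MOI ≅0.1) with nine compound concentrations in triplicate wells. After 7 days, reverse transcriptase activity was measured in cell-free supernatant.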

[3] = tested on: Human immunodeficiency virus 1; assay: Antiviral activity HIV1 96USHIPS7 infected in human PBMC after 7 days by scintillation counting; type: functional, organism-based; conditions: Human immunodeficiency virus 1, 96USHIPS7, 168 h; procedure, shortened: as §2
[4] = tested on: Human immunodeficiency virus 1; assay: Antiviral activity against HIV1 92HT599 infected in human MT2 cells assessed as inhibition of viral p24 antigen production after 5 days; type: functional, organism-based; conditions: Human immunodeficiency virus 1, 92HT599, MT2, 120 h
Procedure, shortened: (§3)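 PM1 cells (NL4-3, Ba-L) or MT-2 cells (92HT594, 92HT599) were infected at MOI 0.16 for 2 h and washed. They were plated at 1 × 10⁴ cells/well (2 × 10⁵/ml) onto half-log compound dilutions. Supernatant p24 was quantified by ELISA at day 5. EC50 was the concentration giving a 50% decrease versus infected, compound-free cells.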

[5] = Therapeutic index, ratio of CC50 for human PBMC to EC50 for HIV1 92TH014 infected in human PBMC; conditions: read-out: TI
Procedure, shortened: (§4)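 PHA-stimulated (4 μg/ml, 48 to 72 h) PBMCs pooled from at least two seronegative donors, kept with 20 U/ml IL-2, plated at 5 × 10⁴ cells/well. Infected with clinical isolate (final MOI ≅0.1) alongside nine compound concentrations in triplicate wells, 7 days. Supernatant reverse transcriptase activity measured. TI is mean PBMC CC50 divided by mean EC50.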

[6] = tested on: Human immunodeficiency virus 1; assay: Antiviral activity HIV1 93BR023 infected in human PBMC after 7 days by scintillation counting; type: functional, organism-based; conditions: Human immunodeficiency virus 1, 93BR023, 168 h; procedure, shortened: as §2
[7] = Therapeutic index, ratio of CC50 for human PBMC to EC50 for HIV1 93BR023 infected in human PBMC; conditions: read-out: TI; procedure, shortened: as §4
[8] = tested on: Human immunodeficiency virus 1; assay: Antiviral activity against HIV1 harboring capsid I201V mutant protein infected in human HeLa cells assessed as decrease in viral infection after 72 hrs by beta-galactosidase reporter gene assay; type: functional, organism-based; conditions: Human immunodeficiency virus 1, HeLa
[9] = tested on: Human immunodeficiency virus 1; assay: Antiviral activity HIV1 92BR014 infected in human PBMC after 7 days by scintillation counting; type: functional, organism-based; conditions: Human immunodeficiency virus 1, 92BR014, 168 h; procedure, shortened: as §2
[10] = tested on: Human immunodeficiency virus 1; assay: Antiviral activity against HIV1 NL4-3 infected in human PM1 cells assessed as inhibition of viral p24 antigen production after 5 days; type: functional, organism-based; conditions: Human immunodeficiency virus 1, NL4-3, PM1, 120 h; procedure, shortened: as §3
[11] = Therapeutic index, ratio of CC50 for human PBMC to EC50 for HIV1 WEJO infected in human PBMC; conditions: read-out: TI; procedure, shortened: as §4
[12] = tested on: Human immunodeficiency virus 1; assay: Antiviral activity HIV1 92BR026 infected in human PBMC after 7 days by scintillation counting; type: functional, organism-based; conditions: Human immunodeficiency virus 1, 92BR026, 168 h
[13] = tested on: Human immunodeficiency virus 1; assay: Antiviral activity HIV1 92HT596 infected in human PBMC after 7 days by scintillation counting; type: functional, organism-based; conditions: Human immunodeficiency virus 1, 92HT596, 168 h
Procedure, shortened: (§5)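 PBMCs came from buffy coats pooled from 3–4 seronegative donors, were PHA-stimulated (1.5 μg/ml, 3 days) and frozen. Thawed cells were infected 1 h at 37°C with virus input set by TCID50, then pelleted and resuspended in IL-2 (10 ng/ml). They were plated at 4 × 10⁵ cells/ml onto compounds for 7 days at 37°C. Supernatant RT activity was measured by Quan-T-RT scintillation assay.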

[14] = Therapeutic index, ratio of CC50 for human PBMC to EC50 for HIV1 93BR029 infected in human PBMC; conditions: read-out: TI; procedure, shortened: as §1
[15] = tested on: Human immunodeficiency virus 1; assay: Antiviral activity against wild type HIV1 infected in human HeLa cells assessed as decrease in viral infection after 72 hrs by beta-galactosidase reporter gene assay; type: functional, organism-based; conditions: Human immunodeficiency virus 1, HeLa
Procedure, shortened: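 HeLa CD4 LTR/β-Gal cells (1 × 10⁴/well, DMEM + 10% FBS) were pretreated with half-log compound dilutions. They were then infected at MOI 0.03 with single-cycle NL4-3 ΔEnv reporter virus pseudotyped with envelope from HEK 293 cotransfection. EC50 was the concentration halving β-galactosidase activity versus infected untreated cells. Values are mean ± SD or representative of three experiments.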

[16] = tested on: Human immunodeficiency virus 1; assay: Antiviral activity HIV1 92HT599 infected in human PBMC after 7 days by scintillation counting; type: functional, organism-based; conditions: Human immunodeficiency virus 1, 92HT599, 168 h; procedure, shortened: as §5
[17] = Therapeutic index, ratio of CC50 for human PBMC to EC50 for HIV1 3B infected in human PBMC; conditions: read-out: TI
Procedure, shortened: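 TI was the mean PBMC CC50 divided by the mean EC50 from the 7-day PBMC reverse transcriptase assay.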

[18] = Therapeutic index, ratio of CC50 for human PM1 cells to EC50 for HIV1 Ba-L infected in human PM1 cells; type: cell-based; conditions: read-out: TI
Procedure, shortened: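 PM1 cells infected at MOI 0.16 for 2 h, washed, then seeded at 1 × 10⁴ cells/well on half-log compound dilutions. After 5 days, supernatant p24 antigen was quantified by ELISA kit. EC50 is the concentration halving p24 versus infected untreated cells. CC50 was measured in PM1 cells by XTT formazan at 450 nm. TI is CC50 divided by EC50.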

[19] = Cytotoxicity against human CEM-SS cells after 6 days by XTT assay; type: cell-based
Procedure, shortened: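 Uninfected cells were incubated with half-log compound dilutions for 6 days, then given XTT/PMS for 4 h and read at 450 nm. CC50 was the concentration reducing formazan to 50% of uninfected, compound-free cells. Values are means ± SD from 3–5 experiments or individual values.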

[20] = tested on: Human immunodeficiency virus 1; assay: Antiviral activity HIV1 92TH014 infected in human PBMC after 7 days by scintillation counting; type: functional, organism-based; conditions: Human immunodeficiency virus 1, 92TH014, 168 h; procedure, shortened: as §2
[21] = tested on: Human immunodeficiency virus 1; assay: Antiviral activity against HIV1 NL4-3 infected in HEK293 cells assessed as decrease in virus production at 2 times EC90 after 72 hrs by beta-galactosidase reporter gene assay; type: functional
[22] = Therapeutic index, ratio of CC50 for human PBMC to EC50 for HIV1 93BR021 infected in human PBMC; conditions: read-out: TI; procedure, shortened: as §4
[23] = tested on: Human immunodeficiency virus 1; assay: Antiviral activity HIV1 3B infected in human PBMC after 7 days by scintillation counting; type: functional, organism-based; conditions: Human immunodeficiency virus 1, 3B, 168 h; procedure, shortened: as §5
[24] = tested on: Human immunodeficiency virus 1; assay: Antiviral activity against HIV1 NL4-3 infected in HEK293 cells assessed as inhibition of viral p24 antigen production after 72 hrs

In the case of `CC(C)(C)c1ccc(C(Cn2cccc(C(F)(F)F)c2=O)NC2Cc3ccccc3C2)cc1` (centres undefined), the selectivity ratio [1] is reported as 12, the EC50 [2] is reported as > 17 µM and the EC50 [3] is reported as > 17 µM. The EC50 [4] was 0.21 µM, the selectivity ratio [5] was < 1 and the EC50 [6] was > 17 µM. The selectivity ratio [7] was < 1, the EC50 [8] was > 10 µM and the EC50 [9] was 7 µM. For the same compound, the EC50 [10] was 0.03 µM, the selectivity ratio [11] was 11 and the EC50 [12] was > 17 µM. It also gave an EC50 [13] of 0.32 µM, a selectivity ratio [14] of 30 and an EC50 [15] of 0.206 µM. The EC50 [16] was 1.4 µM, the selectivity ratio [17] was 53 and the selectivity ratio [18] was 4. The CC50 at 144 h [19] was 20 µM, the EC50 [20] was > 17 µM and the “inhibition (INH)” value [21] was 92%. For the same compound, the selectivity ratio [22] was 425, the EC50 [23] was 0.32 µM and the inhibition [24] was “inactive”.
